{
  "source": "paper PMC5435512",
  "about": "(Pain, 2017)",
  "key": {"[1]": {"tested_on": "tibial nerve mitochondrial respiration", "assay": "Mitochondrial bioenergetics", "assay_type": "in vivo, mice", "outline": "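Tibial nerves were run in an islet-capture XF24 plate in XF medium with 5.5 mM glucose, 0.5 mM pyruvate and 1 mM glutamine. Oligomycin (12 μM), FCCP (20 μM) and rotenone/antimycin A (20 μM each) were injected in sequence, with 4 cycles (3-min mix/3-min wait/4-min measure) at baseline and after each injection. Basal, ATP-linked, proton leak, maximal and non-mitochondrial OCR were derived.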"}, "rat DRG neurons": {"tested_on": "rat DRG neurons", "assay": "Mitochondrial movement in cultured DRG neurons", "assay_type": "cell-based", "details": "rat DRG neuron cultures, 3 hours", "outline": "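Commercial DRG neurons were cultured 5–7 days, then given BacMam 2.0 GFP mitochondrial label 24 h before treatment. […] Live imaging was done at 37°C in CO2-independent Hibernate E medium that still contained the drugs, and mitochondrial movement was scored.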"}, "DRG neurons": {"tested_on": "DRG neurons", "assay": "Mitochondrial bioenergetics in DRG neurons isolated from treated mice", "assay_type": "in vivo", "outline": "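Cells were cultured overnight in an XF24 plate in Ham's F10 + N2, switched to XF medium 1 h before the run. Injections: oligomycin 2 μM, FCCP 4 μM, rotenone/antimycin A 2 μM each. Cycles: 2-min mix/3-min wait/2-min measure ×3. OCR was normalised to protein; basal, ATP-linked, leak and maximal respiration were derived.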"}, "IENF density": {"tested_on": "IENF density", "assay": "Intra-epidermal nerve fiber", "assay_type": "in vivo, mice", "outline": "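Plantar hind-paw biopsies were cut as 25 μm frozen sections and stained for PGP9.5 and collagen IV, then imaged by confocal. IENFs crossing the dermal–epidermal junction were counted per mm of epidermis. Five random images per mouse, 4 mice/group, blinded analysis.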"}, "HDAC1-9": {"tested_on": "HDAC1-9", "assay": "HDAC enzyme assays, other isoforms", "assay_type": "biochemical", "outline": "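Test compound was diluted in 50 mM HEPES pH 7.4, 100 mM KCl, 0.001% Tween-20, 0.05% BSA and 20 μM TCEP, then preincubated 24 h with recombinant HDAC enzyme. Substrate at Km, with trypsin, was then added: acetyl-lysine tripeptide for HDAC1/2/3/6, trifluoroacetyl-lysine tripeptide for HDAC4/5/7/8/9. […] release was read over 30 min and the linear rate taken. IC50 came from a 4-parameter fit.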"}, "[2]": {"tested_on": "α-tubulin acetylation in SK-N-BE2 cells", "assay": "Western blot of acetylated α-tubulin in SK-N-BE2 cells", "assay_type": "cell-based", "details": "5 hours", "outline": "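SK-N-BE2 cells grown to 70% confluence, then exposed 5 h to test compound in DMSO (0.1% DMSO final in all wells). Cells PBS-washed, lysed in cold RIPA buffer with protease inhibitors and PMSF, sonicated, and centrifuged. Supernatants immunoblotted for acetylated α-tubulin (mouse monoclonal) and, as a non-HDAC6 substrate, histone H2BK5ac (rabbit polyclonal).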"}, "[3]": {"tested_on": "histone acetylation in SK-N-BE2 cells", "assay": "Western blot of histone acetylation", "assay_type": "cell-based", "details": "5 hours, 3 nM to 10 μM", "outline": "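SK-N-BE2 cells at 70% confluence were treated 5 h with test compound at 3 nM–10 μM final, with DMSO 0.1% total. Cells were washed in cold PBS and lysed in RIPA with protease inhibitors/PMSF, 10 min on ice. Lysates were sonicated and centrifuged. Supernatants were immunoblotted for histone H2BK5ac (rabbit polyclonal) and acetylated α-tubulin (mouse monoclonal).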"}, "[4]": {"assay": "In vivo pharmacokinetics in mice", "details": "5 mg/kg i.p.", "outline": "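Mice were fasted overnight and given a single 5 mg/kg i.p. dose in 10% dimethylacetamide + 10% Solutol HS 15 in saline. Retro-orbital blood was taken at 5, 15, 30 min and 1, 2, 4, 8, 24 h. Plasma was spun at 2,000 × g, 5 min, 4°C. Levels were measured by LC-MS/MS against a standard curve in mouse plasma, then PK parameters calculated; n=3/group.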"}, "[5]": {"tested_on": "cisplatin-induced mechanical allodynia", "assay": "Von Frey test, cisplatin-induced mechanical allodynia in mice", "assay_type": "in vivo"}, "[6]": {"tested_on": "paclitaxel-induced mechanical allodynia", "assay": "Von Frey test, paclitaxel-induced mechanical allodynia in rats", "assay_type": "in vivo", "details": "3 mg/kg oral twice daily for 7 days, last day tested"}, "GFAP expression": {"tested_on": "GFAP expression", "assay": "GFAP immunofluorescence in spinal cord dorsal horn", "assay_type": "in vivo", "details": "cisplatin-treated mice, 3 doses of 10 mg/kg"}, "[7]": {"tested_on": "cisplatin-induced numbness", "assay": "Adhesive removal test", "assay_type": "in vivo", "details": "mice, treatment starting after 2 rounds of cisplatin, tested in week 5", "outline": "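Test compound in 20% 2-hydroxypropyl-β-cyclodextrin + 0.5% hydroxypropyl methylcellulose in water, given i.p. at 3 or 10 mg/kg. A round adhesive patch was placed on the plantar hind paws. Time to a behavioural response (shaking, attempted removal) was recorded within a 15-minute test.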"}, "α-tubulin acetylation": {"tested_on": "α-tubulin acetylation", "assay": "Western blot of acetylated α-tubulin in tibial nerves", "assay_type": "in vivo", "details": "mice, saline or cisplatin followed by 11 doses", "outline": "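Tibial nerves were first run in an XF24 OCR assay (XF medium with 5.5 mM glucose, 0.5 mM pyruvate, 1 mM glutamine). The same nerves were then western-blotted for acetylated α-tubulin with a rabbit monoclonal.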"}, "Cox IV, SDHA and VDAC": {"tested_on": "Cox IV, SDHA and VDAC", "assay": "Western blot of mitochondrial proteins in tibial nerves", "assay_type": "in vivo, mice", "details": "2 rounds of cisplatin and 11 injections"}, "[8]": {"tested_on": "cisplatin-induced spontaneous pain", "details": "cisplatin-treated mice, 2 weeks of daily treatment"}, "[9]": {"tested_on": "HDAC6 compared with Class I HDACs", "details": "42; cited from earlier work"}},
  "data": [
    {"compound": "N.N.[Cl][Pt][Cl]", "note": "[cisplatin, Cisplatin, reference compound]", "values": [
      {"measurement": "mitochondrial respiration in tibial nerves", "setting": "[1]; mice, 2 cycles of cisplatin 2.3 mg/kg i.p. x 5 days", "result": "significantly decreased mitochondrial respiration"},
      {"measurement": "percentage of moving mitochondria", "setting": "rat DRG neurons; cisplatin 80 μM, vs vehicle", "result": "decreased the percentage of moving mitochondria"},
      {"measurement": "mitochondrial bioenergetics in DRG neurons", "setting": "DRG neurons; mice, 2 rounds of cisplatin", "result": "overall decrease in mitochondrial bioenergetics"},
      {"measurement": "IENF density in plantar surface of the paw", "setting": "IENF density; mice, 2 cycles of cisplatin", "result": "reduced the IENF density"}
    ]},
    {"compound": "ACY-1083", "values": [
      {"measurement": "inhibitory activity against other enzymes", "setting": "HDAC1-9", "result": "negligible inhibitory activity against other enzymes"},
      {"measurement": "selectivity for HDAC6 over all other HDAC isoforms tested", "setting": "HDAC1-9; HDAC1-9", "result": 260, "unit": "fold"},
      {"measurement": "selectivity towards HDAC6 in cells (α-tubulin vs histone acetylation)", "setting": "[2]", "result": "over 300 fold"},
      {"measurement": "concentration at which the increase in α-tubulin acetylation starts", "setting": "[2]; 3 nM to 10 μM", "result": 30, "unit": "nM"},
      {"measurement": "concentration at which an effect on histone acetylation is evident", "setting": "[3]", "result": 10, "unit": "µM"},
      {"measurement": "biologically active plasma exposure after dosing", "setting": "[4]", "result": 8, "unit": "hours"},
      {"measurement": "half-life (T1/2)", "setting": "[4]", "result": 3.5, "unit": "h"},
      {"measurement": "maximum plasma concentration (Cmax)", "setting": "[4]", "result": 936, "unit": "ng/mL"},
      {"measurement": "mechanical sensitivity in the absence of cisplatin treatment", "setting": "[5]; 10 mg/kg", "result": "did not alter mechanical sensitivity"},
      {"measurement": "time after the first dose at which the effect was first detected", "setting": "[5]; 10 mg/kg i.p.", "result": 24, "unit": "h"},
      {"measurement": "effect of a second round of 7 daily injections on mechanical allodynia", "setting": "[5]; 10 mg/kg, 7 days, 7 days rest", "result": "transiently reversed cisplatin-induced mechanical allodynia again"},
      {"measurement": "prevention of development of mechanical allodynia", "setting": "[5]; administered i.p. 1 hour prior to each dose of cisplatin", "result": "capable of preventing the development of mechanical allodynia"},
      {"measurement": "persistence of the protective effect after the last dose", "setting": "[6]", "result": "≥ 3", "unit": "days"},
      {"measurement": "GFAP expression in dorsal horn of spinal cord", "setting": "GFAP expression", "result": "normalized GFAP expression to levels comparable to saline-treated animals"},
      {"measurement": "cisplatin-induced numbness: time to respond to adhesive patch", "setting": "[7]", "result": "normalized the response time"},
      {"measurement": "α-tubulin acetylation in tibial nerves", "setting": "α-tubulin acetylation", "result": "increased α-tubulin acetylation"},
      {"measurement": "mitochondrial respiration in tibial nerve of cisplatin-treated mice", "setting": "[1]; 2 cycles of cisplatin followed by 11 doses", "result": "normalized all aspects of the cisplatin-induced decrease in mitochondrial respiration"},
      {"measurement": "mitochondrial bioenergetics in tibial nerve, treatment alone", "setting": "[1]; mice without cisplatin, 11 doses", "result": "did not have any effect on mitochondrial bioenergetics"},
      {"measurement": "Cox IV levels in tibial nerve of cisplatin-treated mice", "setting": "Cox IV, SDHA and VDAC", "result": "normalized Cox IV levels"},
      {"measurement": "percentage of moving mitochondria, co-administration with cisplatin", "setting": "rat DRG neurons; 100 nM with cisplatin 80 μM", "result": "prevented this cisplatin-induced decrease in mitochondrial transport"},
      {"measurement": "mitochondrial bioenergetics in DRG neurons of cisplatin-treated mice", "setting": "DRG neurons; 2 rounds of cisplatin and 11 injections", "result": "did not detect a similar recovery"},
      {"measurement": "mitochondrial bioenergetics in DRG neurons, treatment alone", "setting": "DRG neurons; mice without cisplatin, either time point", "result": "did not have any effect on mitochondrial bioenergetics in DRG neurons"},
      {"measurement": "mitochondrial bioenergetics in DRG neurons of cisplatin-treated mice", "setting": "DRG neurons; two weeks of treatment, 2 weeks after the last dose", "result": "significant recovery of mitochondrial bioenergetics"},
      {"measurement": "IENF density in cisplatin-treated mice, prolonged regimen", "setting": "IENF density; 2 cycles of cisplatin and 11 doses", "result": "completely reversed the cisplatin-induced loss of IENFs"},
      {"measurement": "IENF density in cisplatin-treated mice, short-term treatment", "setting": "IENF density; short-term treatment", "result": "had no effect on IENF density"},
      {"measurement": "spontaneous pain: preference for retigabine-paired light chamber", "setting": "[8]", "result": "did not develop a preference for the retigabine-paired light chamber"}
    ]},
    {"compound": "O=C(CCCCCCNC(=O)c1cnc(N(c2ccccc2)c2ccccc2)nc1)NO", "note": "[ACY-1215, Ricolinostat, reference compound]", "values": [
      {"measurement": "persistence of the beneficial effect after completion of treatment", "setting": "[5]; 30 mg/kg oral daily for two weeks, last time point tested", "result": "still present one week after completion of treatment"},
      {"measurement": "selectivity against HDAC6 compared with Class I HDACs", "setting": "[9]", "result": "over 10 fold"}
    ]}
  ]
}
